Calls of active or inactive are those of the source. No cut-off for these calls is given here. Where a SMILES comes first, the peptide text is derived from it. [ ]: non-standard residue; d: D form. NMeR = CN[C@@H](CCCNC(=N)N)C(=O)O; NMeS = CN[C@@H](CO)C(=O)O
What was measured:
[1] = Proteolytic stability of compound in human plasma assessed as protease-mediated degradation by measuring compound remaining at 200 uM incubated for 30 mins by UHPLC analysis; type: ADME, cell-free; details: read-out: Stability
How it was run: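 Compound (200 μM final, dissolved in water) incubated in human serum at 37 °C for 30 min. Samples every 5 min quenched 1:1 with 6% TCA and centrifuged. Supernatant analysed by UHPLC (UV 223 nm) for intact compound; cleavage sites identified by MS.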

[2] = Cytotoxicity in HEK293T cells assessed as cell viability at 100 uM incubated for 24 hrs by MTT assay relative to control; type: toxicity, cell-based, HEK-293T; details: human, read-out: Activity
How it was run: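 HEK293T cells grown in complete medium for 2 days, then the medium was replaced with compound at 1, 10, 25, 50 or 100 μM for 24 h. MTT was added, formazan dissolved in DMSO, and absorbance read at 570 nm. Mean of three biological replicates, compared with untreated control.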

[3] = test system: HEK-293T; assay: Cytotoxicity in HEK293T cells assessed as cell viability at 1 to 10 uM incubated for 24 hrs by MTT assay relative to control; type: toxicity, cell-based; details: human, dose 1-10 µM
How it was run: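 HEK293T cells grown 2 days, then medium replaced with compound at 1, 10, 25, 50 or 100 μM for 24 h. MTT added, formazan dissolved in DMSO, absorbance read at 570 nm. Mean of three biological replicates vs control, one-way ANOVA.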

[4] = test system: HEK-293T; assay: Cytotoxicity against HEK293T cells assessed as cell viability at 10 uM measured after 3 hrs by Hoechst 33342 staining based analysis; type: toxicity; details: human
How it was run: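 HEK293T cells in DMEM/10% FBS, seeded 3 × 10^4 per well and grown 48 h, then given 10 μM NBD-labelled modulators for 3 h. Hoechst 33342 added for the final 30 min. Cells washed with PBS and imaged by fluorescence microscopy (NBD and Hoechst channels). Three independent replicates.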

[5] = test system: Primary cortical neuron; assay: Activation of 20S proteasome in mouse Primary cortical neuron cells assessed as reduction in alpha-synuclein level at 2.5 uM incubated for 7 days; type: cell-based; details: filed as activator, time 7.0 day
How it was run: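 E16–E17 CD1 mouse cortical neurons cultured in Neurobasal A with B-27 and GlutaMAX. Treated at DIV7 with 2.5 μM activator for 7 days; lysed at DIV14, protein by BCA. α-Synuclein quantified by Simple Western Jess automated immunoblot with total-protein normalization. n = 3 biological replicates.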

[6] = Permeability of compound in PBS incubated for 22 hrs by PAMPA-BBB assay; type: ADME
How it was run: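 PAMPA-BBB with a 2% porcine brain lipid membrane. Compounds were diluted from 10 mM aqueous stocks to 500 μM in 0.1 M PBS containing 5% DMSO and incubated 22 h at 37 °C with shaking at 250 rpm. Read-out was fluorescence after reaction with 0.02% fluorescamine (absorbance at 290 nm for propranolol). Pe calculated as linear permeation velocity. Three biological replicates.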

[7] = test system: Hippocampal neuron; assay: Neuroprotective activity in mouse Hippocampal neuron cells assessed as increase in cell number at 0.5 to 5 uM pretreated with preformed fibrils followed by compound treatment measured after 7 days by DAPI staining/NeuN protein immunostaining analysis; type: functional, cell-based; details: dose 0.5-5 µM, time 7.0 day
[8] = test system: Hippocampal neuron; assay: Neuroprotective activity in mouse Hippocampal neuron cells assessed as decrease in Lewy body-like aggregates at 0.5 to 2.5 uM pretreated with alpha-synuclein followed by compound addition measured after 7 days by immunostaining analysis; type: functional, cell-based; details: dose 0.5-2.5 µM, time 7.0 day
How it was run: (§1)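 E16.0 mouse hippocampal neurons, 25,000 per well, poly-L-lysine coated, Neurobasal/B27. Day 8: sonicated mouse α-synuclein PFFs added (2.5 μg/mL final; PBS for controls). Modulator (0.5 or 2.5 μM) added 1 h later. Day 15: PFA fixation; immunostaining for pS129-αsyn and NeuN plus DAPI; automated imaging. 3 biological, 9–11 technical replicates.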

[9] = test system: Hippocampal neuron; assay: Activation of 20S proteasome in mouse Hippocampal neuron cells assessed as reduction in alpha-synuclein aggregation measured after 7 days by DAPI staining based immunofluorescence analysis; type: cell-based; details: filed as activator, dose 0.5-5 µM, time 7.0 day
[10] = test system: Hippocampal neuron; assay: Neuroprotective activity in mouse Hippocampal neuron cells assessed as neuron viability at 0.5 to 2.5 uM pretreated with alpha-synuclein followed by compound addition measured after 7 days by immunostaining analysis; type: functional, cell-based; details: dose 0.5-2.5 µM, time 7.0 day; how it was run: as §1
[11] = biological target: T1, 20S proteasome (Homo sapiens) (UniProt P49721+P20618+P28074+P28062+P28065+P28072+P25786+P25787+P25788+P25789+P28066+P60900+O14818+Q8TAA3+P40306+A5LHX3+P49720+P28070+Q99436); assay: Activation of human 20S proteasome assessed as alpha-synuclein degradation by measuring residual activity at 10 uM by SDS-PAGE analysis relative to control; type: protein-complex assay; details: filed as activator, time 1.5 hrs
[12] = biological target: T1, 20S proteasome (Homo sapiens); assay: Activation of human 20S proteasome assessed as tau degradation at 10 uM by SDS-PAGE analysis relative to control; type: protein-complex assay; details: filed as activator, time 1.5 hrs
[13] = biological target: T1, 20S proteasome (Homo sapiens); assay: Activation of 20S proteasome chymotrypsin-like activity in HEK293T cell lysate using Suc-LLVY-AMC as substrate assessed as fold increase in activity at 5 uM by fluorescence based analysis relative to control; type: subcellular; details: filed as activator
How it was run: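 Chymotrypsin-like activity read with Suc-LLVY-AMC. 1 μM bortezomib as negative control. Fold activity vs vehicle control; at least three independent replicates, one-way ANOVA with Tukey.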

[14] = biological target: T1, 20S proteasome (Homo sapiens); assay: Activation of human erythrocyte-derived 20S proteasome chymotrypsin-like activity using Suc-LLVY-AMC as substrate assessed as fold increase in activity at 1 uM measured every two mins for 60 mins by fluorescence based analysis relative to control; details: filed as activator
How it was run: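 h20S proteasome 0.002 mg/mL (2.8 nM) in 50 mM Tris/HCl pH 8.0, 2% DMSO final. Suc-LLVY-AMC 100 μM final. Modulators 1.0–50 μM (TAT/6R constructs 0.5–10 μM). AMC fluorescence ex 380/em 460 nm read every 2 min for 60 min at 37 °C. Activity relative to DMSO-treated latent proteasome (100%); ≥3 replicates.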

[15] = biological target: T1, 20S proteasome (Homo sapiens); assay: Activation of human erythrocyte-derived 20S proteasome trypsin-like activity using Boc-LRR-AMC as substrate at 0.5 to 10 uM measured every two mins for 60 mins by fluorescence based analysis; details: filed as activator, dose 0.5-10 µM
[16] = biological target: T1, 20S proteasome (Homo sapiens); assay: Activation of human erythrocyte-derived 20S proteasome using Dabcyl-EDANS as FRET-type substrate at 1.0 to 50 uM measured every two mins for 60 mins by fluorescence based analysis; type: cell-based; details: filed as activator, dose 1-50 µM
How it was run: (§2)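 Latent human 20S proteasome (0.002 mg/mL, 2.8 nM) in 50 mM Tris/HCl pH 8.0 with 2% DMSO. AMC substrates at 100 μM final (ex 380/em 460 nm); Dabcyl-EDANS at 15 μM final (ex 335/em 493 nm). Modulators at 1.0–50 μM; TAT- or 6R-containing constructs at 0.5–10 μM. Read every 2 min for 60 min at 37 °C. Activity relative to DMSO-treated proteasome (100%). ≥3 independent replicates.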

[17] = biological target: T1, 20S proteasome (Homo sapiens); assay: Activation of human erythrocyte-derived 20S proteasome chymotrypsin-like activity using Suc-LLVY-AMC as substrate at 1.0 to 50 uM measured every two mins for 60 mins by fluorescence based analysis; details: filed as activator, dose 1-50 µM
[18] = biological target: T1, 20S proteasome (Homo sapiens); assay: Activation of human erythrocyte-derived 20S proteasome using Dabcyl-EDANS as FRET-type substrate at higher concentration measured every two mins for 60 mins by fluorescence based analysis; type: cell-based; details: filed as activator; how it was run: as §2
[19] = biological target: T1, 20S proteasome (Homo sapiens); assay: Activation of human erythrocyte-derived 20S proteasome trypsin-like activity using Boc-LRR-AMC as substrate at 1.0 to 50 uM measured every two mins for 60 mins by fluorescence based analysis; details: dose 1-50 µM
[20] = biological target: T1, 20S proteasome (Homo sapiens); assay: Activation of human erythrocyte-derived 20S proteasome caspase-like activity using Z-LLE-AMC as substrate at 1.0 to 50 uM measured every two mins for 60 mins by fluorescence based analysis; details: filed as activator, dose 1-50 µM; how it was run: as §2
[21] = Effect on secondary structure of drug in water at 2 mg/ml assessed as alpha-helical conformation by CD analysis; type: physicochemical; details: buffer

SMILES | remaining at 0.5 h, 200 µM [1] [%] | Activity [3] | Activity [4] | Activity [5] | permeability [6] | Activity [7] | Activity [8] | Activity [10] | further results
C[C@@H](O)[C@H](NC(=O)[C@H](Cc1ccccc1)NC(=O)[C@H](Cc1ccc(O)cc1)NC(=O)CN(CCCCN)C(=O)[C@H](CCCNC(=N)N)NC(=O)[C@H](CCCNC(=N)N)NC(=O)[C@H](CCCNC(=N)N)NC(=O)[C@H](CCNC(=N)N)NC(=O)[C@H](CCCNC(=N)N)NC(=O)[C@@H](N)CCCNC(=N)N)C(=O)NCC(=O)N[C@@H](CO)C(=O)N[C@@H](CCCCN)C(=O)N[C@@H](CC(=O)O)C(=O)N[C@@H](Cc1c[nH]c2ccccc12)C(=O)N[C@@H](CCCNC(=N)N)C(=O)N[C@@H](CO)C(=O)N[C@@H](Cc1ccc(O)cc1)C(=O)N[C@@H](Cc1ccc(O)cc1)C(=O)N[C@@H](CO)C(=O)O | > 60 | Non-toxic | Non-toxic | Active | Permeable | Active | Active | Active | viability at 24 h, 100 µM [2]: ~50%; Activity [9]: Dose-dependent-effect
C[C@@H](O)[C@H](NC(=O)[C@H](Cc1ccccc1)NC(=O)[C@H](Cc1ccc(O)cc1)NC(=O)CN(CCCCN)C(=O)[C@H](CCCNC(=N)N)NC(=O)[C@H](CCCNC(=N)N)NC(=O)[C@H](CCCNC(=N)N)NC(=O)[C@H](CCC(N)=O)NC(=O)[C@H](CCCNC(=N)N)NC(=O)[C@H](CCCNC(=N)N)NC(=O)[C@H](CCCCN)NC(=O)[C@H](CCCCN)NC(=O)[C@@H](N)CCCNC(=N)N)C(=O)NCC(=O)N[C@@H](CO)C(=O)N[C@@H](CCCCN)C(=O)N[C@@H](CC(=O)O)C(=O)N[C@@H](Cc1c[nH]c2ccccc12)C(=O)N[C@@H](CCCNC(=N)N)C(=O)N[C@@H](CO)C(=O)N[C@@H](Cc1ccc(O)cc1)C(=O)N[C@@H](Cc1ccc(O)cc1)C(=O)N[C@@H](CO)C(=O)O | > 60 | Non-toxic | Non-toxic | Active | Permeable | Active | Active | Active | Activity [11]: < 40%; Activity [12]: > 90%; fold change (FC) [13]: 4; fold change (FC) [14]: 16; Activity [15]: Active
C[C@@H](O)[C@H](NC(=O)[C@H](Cc1ccccc1)NC(=O)[C@H](Cc1ccc(O)cc1)NC(=O)[C@@H](N)CCCCN)C(=O)NCC(=O)N[C@@H](CO)C(=O)N[C@@H](CCCCN)C(=O)N[C@@H](CC(=O)O)C(=O)N[C@@H](Cc1c[nH]c2ccccc12)C(=O)N(C)[C@@H](CCCNC(=N)N)C(=O)N(C)[C@@H](CO)C(=O)N[C@@H](Cc1ccc(O)cc1)C(=O)N[C@@H](Cc1ccc(O)cc1)C(=O)N[C@@H](CO)C(=O)O (H-KYFTGSKDW[NMeR][NMeS]YYS-OH) | – | – | – | – | – | – | – | – | Activity [16]: Active; Activity [17]: Active; Lower Capacity Of Activation Is Observed; Activity [18]: Active; Activity [19]: inactive; Activity [20]: Moderate_effect; Activity [21]: Active
